Structures are written as SMILES.

For one molecule, Activity and IC50 results are on record in ChEMBL document CHEMBL4808178 (J Med Chem, 2021).

Experiment [1] concerns HCT-116. Nature of the experiment: Induction of apoptosis in human HCT116 cells assessed as late apoptotic cells at 20 uM after 24 hrs by annexin V-FITC/propidium iodide staining based flow cytometry (reference value: 5.1%). The experiment is classed as functional.
Experiment [2] concerns HCT-116. Nature of the experiment: Induction of apoptosis in human HCT116 cells assessed as necrotic cells at 10 uM after 24 hrs by annexin V-FITC/propidium iodide staining based flow cytometry (reference value: 5.6%). The experiment is classed as functional.
The next experiment deals with PC-3. Nature of the experiment: Cytotoxicity against human PC3 cells assessed as reduction in cell viability incubated for 72 hrs by MTT assay. It counts as functional, cell-based. The settings on record: PC-3, 72 h. A digest of the protocol: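 About 5 × 10³ cells/well, seeded overnight at 37 °C, 5% CO₂, in DMEM or RPMI-1640 with 10% FBS and antibiotics. DMSO-dissolved compounds diluted in medium, exposure 72 h.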

The target in experiment [3] is T1, Ephrin type-A receptor 1 (Homo sapiens) (UniProt P21709).
T1 sequence (whole entry): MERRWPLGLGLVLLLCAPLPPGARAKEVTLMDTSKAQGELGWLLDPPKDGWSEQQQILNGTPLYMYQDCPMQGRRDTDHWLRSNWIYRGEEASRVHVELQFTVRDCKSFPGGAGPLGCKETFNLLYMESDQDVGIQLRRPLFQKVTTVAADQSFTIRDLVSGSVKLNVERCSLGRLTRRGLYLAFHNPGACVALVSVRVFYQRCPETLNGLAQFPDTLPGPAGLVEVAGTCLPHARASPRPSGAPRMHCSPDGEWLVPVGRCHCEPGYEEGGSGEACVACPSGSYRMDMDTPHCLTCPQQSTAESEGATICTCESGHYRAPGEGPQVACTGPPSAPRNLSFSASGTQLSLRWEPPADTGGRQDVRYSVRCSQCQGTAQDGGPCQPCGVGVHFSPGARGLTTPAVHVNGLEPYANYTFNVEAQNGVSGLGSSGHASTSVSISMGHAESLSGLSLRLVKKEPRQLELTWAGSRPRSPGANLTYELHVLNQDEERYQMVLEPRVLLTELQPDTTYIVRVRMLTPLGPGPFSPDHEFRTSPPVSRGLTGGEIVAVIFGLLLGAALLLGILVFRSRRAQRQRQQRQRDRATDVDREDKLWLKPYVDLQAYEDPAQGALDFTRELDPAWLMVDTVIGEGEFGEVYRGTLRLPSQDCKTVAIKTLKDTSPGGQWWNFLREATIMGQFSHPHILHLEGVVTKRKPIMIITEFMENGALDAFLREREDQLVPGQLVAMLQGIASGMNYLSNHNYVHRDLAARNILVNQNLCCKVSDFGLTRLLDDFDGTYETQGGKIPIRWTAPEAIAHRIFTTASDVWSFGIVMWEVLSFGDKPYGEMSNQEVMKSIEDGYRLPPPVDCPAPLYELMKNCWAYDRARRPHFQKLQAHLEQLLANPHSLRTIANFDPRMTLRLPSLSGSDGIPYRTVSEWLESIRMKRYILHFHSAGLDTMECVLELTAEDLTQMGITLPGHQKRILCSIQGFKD
Nature of the experiment: Inhibition of EPHA1 (unknown origin) assessed as residual activity at 1 uM relative to control. A digest of the protocol:
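Single-concentration screen at 1 μmol/L against a panel of 208 kinases, run as a commercial service; activity expressed relative to control.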

For the molecule `O=C(NCCO)c1ccc2c(c1)nc(Nc1cccc(Cl)c1)c1ccncc12`, the Activity in the experiment on HCT-116 [1] was 32.9%; in the experiment with HCT-116 [2] it was 7.6%; in experiment [3], 45.2%. The IC50 with PC-3 worked out at 4.53 µM.
